Activity calls are given as the source filed them.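 Rule for the calls, unless noted: active = viability at or under a set limit in both replicates, limit being median viability minus 3 SD (cut at about 48% in these data, passing the limit was not always enough); inconclusive = at or under the limit in just one replicate; inactive = at or above the limit in both replicates.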

Data on 15 compounds can be found in PubChem BioAssay.

The nature of experiment [1]: Her2 expression decrease, cell viability multiplex – SKBR3 breast tumor cells, AlphaScreen, ATP viability, primary screen (AID 461;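 active = Her2 level under about 52% in both replicate screens, with viability over 70% of control, limit read from the data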;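 for Her2 level: lower value means less Her2 protein in the cells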;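 for viability: percent of carrier control wells set as 100% viability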). Conditions: SKBR3 Her2 protein level, 18-24 h, measured here: SKBR3 viability, ATP luminescence, at 10 µM. A general note: Bead proximity is the source of the signal in Alpha formats.
Experiment [2] addresses Receptor tyrosine-protein kinase erbB-2 (Homo sapiens) (UniProt P04626). The description is as above. To be noted: 18-24 h, at 10 µM, stronger effect = lower value.
The nature of experiment [3]: reduced viability of SK-BR-3 breast cancer cells – cell-based, 24 h, human, pilot screen (AID 572;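 active = viability at or below 10% of carrier control in both of two separate runs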;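 note: compound exposure lasted between 18 and 24 h rather than exactly 24 h; 100% = carrier-treated control wells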). Conditions: SK-BR-3 viability, CellTiter-Glo luminescence, at 10 µM, stronger effect = lower value. In general terms: Cellular ATP, detected with luciferase, serves as a proxy for viable cell number.
A short description of experiment [4]: HUVEC growth inhibition – cell-based, human, primary screen (AID 575;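 active = viability at or below 30% in both replicate assays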;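 note: 100% = median of untreated cell wells with 0.1% DMSO on each plate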). To be noted: HUVEC proliferation, CellTiter-Glo luminescence, 72 h; at 10 µM; stronger effect = lower value. Put shortly:
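Timing: 72 h treatment at 37 °C; material: HUVEC primary cells; technique: CellTiter-Glo luminescence measuring cellular ATP; controls: vehicle and MePR control wells; measure: percent of median DMSO-control luminescence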

Experiment [5] can be described thus: H69AR cell proliferation blockers – human, duplicate replicates, primary screen (AID 580).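 Note: 100% = mean luminescence of untreated wells and 0% = no signal.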 Conditions: H69AR lung tumor cells viability, ATP luminescence, 72 h; at 10 µM; stronger effect = lower value.
Experiment [6] is described as follows: MRP1 drug-resistance reversers in H69AR cells – cell-based, doxorubicin co-treatment, pilot screen (AID 601;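 active = viability loss from added drug above about 55%, and viability with drug at most 40%, in both replicates, limit read from the data, passing the limit was not always enough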). To be noted: CellTiter-Glo, 72 h, at 10 µM; for differential viability (reversal): stronger effect = higher value.
The nature of experiment [7]: yeast transport mutant growth inhibition pilot in 384-well plates, post-Golgi transport modulator project (AID 636; in the data active = inhibition above about 31%). Conditions: absorbance 615 nm, about 18 h, stronger effect = higher value.
Experiment [8] in a line: growth suppression of yeast trafficking mutant, preliminary HTS, modulators of trafficking downstream of Golgi apparatus project, 1536-format plate, OD 615 nm (AID 637; in the data active = inhibition above about 30%). To be noted: yeast transport mutant growth, absorbance 615 nm, 18 h; stronger effect = higher value.
[9] abbreviates: H69AR cells + 2 uM doxorubicin, measured here: viability with 2 uM doxorubicin, stronger effect = lower value.
Where [10] appears, read: H69AR cells, compound alone cytotoxicity.

Sequence of Receptor tyrosine-protein kinase erbB-2 (Homo sapiens) (P04626 whole entry, looked up): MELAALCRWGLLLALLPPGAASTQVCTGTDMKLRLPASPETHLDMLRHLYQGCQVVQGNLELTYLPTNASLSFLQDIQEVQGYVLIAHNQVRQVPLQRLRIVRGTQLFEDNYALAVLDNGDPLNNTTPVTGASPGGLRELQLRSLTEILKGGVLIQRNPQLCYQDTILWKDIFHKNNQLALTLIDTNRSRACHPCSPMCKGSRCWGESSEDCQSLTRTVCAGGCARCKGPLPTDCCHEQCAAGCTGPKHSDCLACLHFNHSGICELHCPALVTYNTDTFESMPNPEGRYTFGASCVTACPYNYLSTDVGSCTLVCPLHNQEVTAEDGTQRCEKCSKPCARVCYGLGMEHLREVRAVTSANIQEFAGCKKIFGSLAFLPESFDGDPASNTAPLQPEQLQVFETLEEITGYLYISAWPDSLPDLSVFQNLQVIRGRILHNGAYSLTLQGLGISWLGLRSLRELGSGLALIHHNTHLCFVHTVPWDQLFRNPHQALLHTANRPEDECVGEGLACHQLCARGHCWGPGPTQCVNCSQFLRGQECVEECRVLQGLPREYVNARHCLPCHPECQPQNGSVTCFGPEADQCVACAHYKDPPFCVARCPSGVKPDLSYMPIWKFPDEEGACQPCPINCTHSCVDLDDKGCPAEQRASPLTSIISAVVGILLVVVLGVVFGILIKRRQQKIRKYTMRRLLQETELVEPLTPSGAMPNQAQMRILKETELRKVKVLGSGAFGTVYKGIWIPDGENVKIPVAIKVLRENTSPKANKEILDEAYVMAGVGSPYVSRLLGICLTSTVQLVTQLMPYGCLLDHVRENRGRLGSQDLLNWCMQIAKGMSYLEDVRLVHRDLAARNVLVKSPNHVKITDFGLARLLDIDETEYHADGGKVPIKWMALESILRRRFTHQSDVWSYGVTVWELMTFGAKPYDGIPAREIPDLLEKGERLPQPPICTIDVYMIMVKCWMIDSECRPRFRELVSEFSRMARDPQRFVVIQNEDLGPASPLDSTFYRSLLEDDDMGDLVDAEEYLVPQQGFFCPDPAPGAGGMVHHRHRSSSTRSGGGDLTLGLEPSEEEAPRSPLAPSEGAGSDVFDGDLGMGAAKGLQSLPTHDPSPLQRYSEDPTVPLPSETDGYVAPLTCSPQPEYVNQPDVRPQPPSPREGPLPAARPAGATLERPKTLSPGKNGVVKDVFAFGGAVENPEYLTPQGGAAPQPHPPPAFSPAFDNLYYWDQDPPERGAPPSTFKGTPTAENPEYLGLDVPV

A word on the viability: it is a read-out of living cells in per cent, often relative to untreated cells. What is called inhibition is the drop in the measured response relative to a control, in per cent. Consider `CCN(CC)C(=O)CSc1nc2ccc(NC(=O)CSc3nccn3C)cc2s1`, for which the viability in experiment [1] was 88.5%; in experiment [3] it was 88.5% (inactive); in experiment [4] it was 68.2% (inactive); in experiment [5], 91% (inactive); in experiment [6] (setting [9]) it was 84.8%; in experiment [6] (setting [10]), 91%. In addition, in experiment [2], the Her2 level is 93.5% (inactive). The differential viability (reversal) in experiment [6] (H69AR cells + 2 uM doxorubicin) is 6.22% (inactive). Besides, the inhibition in experiment [7] is -4.47% (inactive); in experiment [8], -1.45% (inactive).
On to `COc1ccc(-c2nn3c(-c4ccncc4)nnc3s2)cc1OC`, for which the viability in experiment [1] is 105%; in experiment [3], 105% (inactive); in experiment [4], 104% (inactive); in experiment [5] it was 99.2% (inactive); in experiment [6] (setting [9]), 108%; in experiment [6] (setting [10]), 99.2%. In experiment [2], the Her2 level was 116% (inactive). The differential viability (reversal) in experiment [6] (H69AR cells + 2 uM doxorubicin) was -8.5% (inactive). Also, the inhibition in experiment [7] was -0.39% (inactive); in experiment [8], 0.16% (inactive).
`CN(C)C(=O)Cn1c(SCC(=O)NC2CCCCC2)nc2ccccc21`: the viability in experiment [1] is 72%; in experiment [3], 72% (inactive); in experiment [4] it was 101% (inactive); in experiment [5] it was 102% (inactive); in experiment [6] (setting [9]), 87.5%; in experiment [6] (setting [10]), 102%. Also, the Her2 level in experiment [2] is 76% (inactive). The differential viability (reversal) in experiment [6] (H69AR cells + 2 uM doxorubicin) was 14.8% (inactive). The results for the inhibition in experiment [7] and in experiment [8] were -6.08% (inactive) and 0.16% (inactive), respectively.
Regarding `O=C(OCc1nnc(-c2ccccc2)o1)c1ccc2ccccc2n1`, the viability is 106% in experiment [1]; 106% (inactive) in experiment [3]; 100% (inactive) in experiment [4]; 89.4% (inactive) in experiment [5]; 90.1% in experiment [6] (setting [9]); 89.4% in experiment [6] (setting [10]). In addition, in experiment [2], the Her2 level was 116% (inactive). Moreover, in experiment [6] (H69AR cells + 2 uM doxorubicin), the differential viability (reversal) was -0.715% (inactive). The values for the inhibition in experiment [7] and in experiment [8] were 3.15% (inactive) and 23.2% (inactive), respectively.
Turning to `CCOC(=O)c1ccc(-c2c(C(=O)OCC)oc3cc(O)c(CC)cc3c2=O)o1`, the viability in experiment [1] was 96.5%; in experiment [3], 96.5% (inactive); in experiment [4], 76.6% (inactive); in experiment [5] it was 83.3% (inactive); in experiment [6] (setting [9]), 103%; in experiment [6] (setting [10]), 83.3%. In experiment [2], the Her2 level was 88.5% (inactive). Moreover, the differential viability (reversal) in experiment [6] (H69AR cells + 2 uM doxorubicin) was -19.3% (inactive). Moreover, the inhibition is -3.42% (inactive) in experiment [7] and 11.6% (inactive) in experiment [8].
Take `O=C1CCCC2=C1C1(CCCC1)N=C(Nc1nc3ccccc3s1)N2`: the viability in experiment [1] was 99.5%; in experiment [3] it was 99.5% (inactive); in experiment [4], 62.8% (inactive); in experiment [5] it was 79.5% (inactive); in experiment [6] (setting [9]) it was 68.2%; in experiment [6] (setting [10]) it was 79.5%. Further, the Her2 level in experiment [2] is 80% (inactive). Also, the differential viability (reversal) in experiment [6] (H69AR cells + 2 uM doxorubicin) is 11.3% (inactive). Moreover, the inhibition in experiment [7] is -4.21% (inactive); in experiment [8], -2.33% (inactive).
Turning to `CCC(C)(C(=O)NC1CCCCC1)N(CC1CCCO1)C(=O)c1ccccn1` (stereo not given), the viability in experiment [1] was 82%; in experiment [3], 82% (inactive); in experiment [4], 91.6% (inactive); in experiment [5], 89% (inactive); in experiment [6] (setting [9]) it was 90.6%; in experiment [6] (setting [10]), 89%. Besides, the Her2 level in experiment [2] is 99% (inactive). In addition, the differential viability (reversal) in experiment [6] (H69AR cells + 2 uM doxorubicin) is -1.55% (inactive). Besides, the inhibition in experiment [7] is -0.26% (inactive); in experiment [8], -1.15% (inactive).
With `O=C(COC(=O)c1ccccc1O)Nc1ccc(OC(F)F)cc1`, the viability in experiment [1] was 78%; in experiment [3], 78% (inactive); in experiment [4] it was 93.7% (inactive); in experiment [5] it was 93.2% (inactive); in experiment [6] (setting [9]), 90.5%; in experiment [6] (setting [10]) it was 93.2%. Further, in experiment [2], the Her2 level is 123% (inactive). For the same compound, the differential viability (reversal) in experiment [6] (H69AR cells + 2 uM doxorubicin) is 2.67% (inactive). For the same compound, the results for the inhibition in experiment [7] and in experiment [8] were 5.14% (inactive) and 32.4% (active), respectively.
On to `Cc1ccc(CNC(=O)CSc2n[nH]c(N)n2)cc1`, for which the viability is 100% in experiment [1]; 100% (inactive) in experiment [3]; 82.3% (inactive) in experiment [4]; 96.6% (inactive) in experiment [5]; 98.5% in experiment [6] (setting [9]); 96.6% in experiment [6] (setting [10]). Also, the Her2 level in experiment [2] was 99.5% (inactive). In experiment [6] (H69AR cells + 2 uM doxorubicin), the differential viability (reversal) is -1.86% (inactive). Moreover, the results for the inhibition in experiment [7] and in experiment [8] were 0.79% (inactive) and 5.9% (inactive), respectively.
`CCCCCc1c(O)c2ccccc2[nH]c1=O`: the viability in experiment [1] is 108%; in experiment [3], 108% (inactive); in experiment [4], 124% (inactive); in experiment [5], 98.1% (inactive); in experiment [6] (setting [9]), 94.5%; in experiment [6] (setting [10]) it was 98.1%. The Her2 level in experiment [2] was 91.5% (inactive). Moreover, the differential viability (reversal) in experiment [6] (H69AR cells + 2 uM doxorubicin) was 3.62% (inactive). Also, the inhibition in experiment [7] is -1.71% (inactive); in experiment [8], 2.46% (inactive).
On to `O=C(OCCCCN1C(=O)c2ccccc2C1=O)c1n[nH]c2ccccc12`, for which the viability in experiment [1] was 92.5%; in experiment [3], 92.5% (inactive); in experiment [4], 76.4% (inactive); in experiment [5], 101% (inactive); in experiment [6] (setting [9]), 94.9%; in experiment [6] (setting [10]) it was 101%. The Her2 level in experiment [2] is 86% (inactive). Further, in experiment [6] (H69AR cells + 2 uM doxorubicin), the differential viability (reversal) was 6.39% (inactive). Further, the inhibition is -7.67% (inactive) in experiment [7] and 4.29% (inactive) in experiment [8].
As to `COc1cccc(-c2nnc(SCC(=O)N3CCCc4ccccc43)o2)c1`, the viability in experiment [1] was 93.5%; in experiment [3], 93.5% (inactive); in experiment [4] it was 60.4% (inactive); in experiment [5], 90.6% (inactive); in experiment [6] (setting [9]), 85.8%; in experiment [6] (setting [10]) it was 90.6%. In experiment [2], the Her2 level is 87.5% (inactive). In addition, the differential viability (reversal) in experiment [6] (H69AR cells + 2 uM doxorubicin) is 4.79% (inactive). Besides, the inhibition in experiment [7] was -4.61% (inactive); in experiment [8], -3.33% (inactive).
For `COc1ccc(-c2noc(CN3CCC(Cc4ccccc4)CC3)n2)cc1`, the viability is 94% in experiment [1]; 94% (inactive) in experiment [3]; 87.5% (inactive) in experiment [4]; 93.5% (inactive) in experiment [5]; 88.9% in experiment [6] (setting [9]); 93.5% in experiment [6] (setting [10]). Also, the Her2 level in experiment [2] is 112% (inactive). Besides, the differential viability (reversal) in experiment [6] (H69AR cells + 2 uM doxorubicin) is 4.6% (inactive). In addition, the inhibition in experiment [7] was -4.8% (inactive); in experiment [8], -3.39% (inactive).
`CC(C)(CO)NC(=O)CCCOc1ccc(Cl)cc1Cl`: the viability in experiment [1] was 97%; in experiment [3], 97% (inactive); in experiment [4], 84.5% (inactive); in experiment [5], 98.1% (inactive); in experiment [6] (setting [9]) it was 79.2%; in experiment [6] (setting [10]), 98.1%. For the same compound, in experiment [2], the Her2 level was 104% (inactive). Besides, the differential viability (reversal) in experiment [6] (H69AR cells + 2 uM doxorubicin) is 19% (inactive). The inhibition in experiment [7] was -0.26% (inactive); in experiment [8], 0.17% (inactive).
In the case of `CCNCCNC(=O)c1c(O)c2ccccc2n(CC)c1=O`, the viability in experiment [1] is 126%; in experiment [3], 126% (inactive); in experiment [4], 84.7% (inactive); in experiment [5], 89.1% (inactive); in experiment [6] (setting [9]), 84.3%; in experiment [6] (setting [10]), 89.1%. Also, in experiment [2], the Her2 level was 90.5% (inactive). The differential viability (reversal) in experiment [6] (H69AR cells + 2 uM doxorubicin) was 4.78% (inactive). Besides, the figures for the inhibition in experiment [7] and in experiment [8] were -4.87% (inactive) and 0.81% (inactive), respectively.
